Experiment [1] deals with Pseudomonas aeruginosa. The experiment in a line: Antibacterial activity against Pseudomonas aeruginosa 1956 by twofold serial dilution method. The experiment is classed as functional. The gist of the method:
(§1)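 MIC by twofold serial dilution in Mueller-Hinton agar with adjusted Ca2+ and Mg2+, spotted with a Steers multiple inoculator at about 10^4 CFU per spot. Plates were incubated at 37°C and read visually at 18 and 24 h. Values are modal MICs of three independent determinations.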

For experiment [2], the system named is Pseudomonas aeruginosa. Kind of experiment: microbe, parasite or virus in culture. The following applies: 2439.
In experiment [3] the test system is Pseudomonas aeruginosa. Kind of experiment: Antibacterial activity against Pseudomonas aeruginosa EryR by twofold serial dilution method. The experiment is classed as functional. The gist of the method: as §1
Experiment [4] concerns Pseudomonas aeruginosa. Kind of experiment: Antibacterial activity against Pseudomonas aeruginosa PAO1 by twofold serial dilution method. Format: functional. The gist of the method: as §1
The subject of experiment [5] is Pseudomonas aeruginosa. The experiment in a line: Antibacterial activity against Pseudomonas aeruginosa FE60 by twofold serial dilution method. The experiment is classed as functional. The gist of the method: as §1
Experiment [6] relates to Pseudomonas aeruginosa. Kind of experiment: Antibacterial activity against Pseudomonas aeruginosa FK06 by twofold serial dilution method. The experiment is classed as functional. The gist of the method:
as §1

In experiment [7] the test system is Pseudomonas aeruginosa. The experiment in a line: microbe, parasite or virus in culture. The following applies: 2126.
Experiment [8] has as its system Pseudomonas aeruginosa. Kind of experiment: Antibacterial activity against Pseudomonas aeruginosa 3308 by twofold serial dilution method. The experiment is classed as functional. The gist of the method:
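MIC by serial twofold agar dilution in cation-adjusted Mueller-Hinton agar, about 10^4 CFU per spot applied with Steers multiple inoculator; plates at 37°C, read visually at 18 and 24 h. Modal values of three independent determinations. For pNF225 carriers, 150 μg/ml ticarcillin was added to growth cultures.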

For experiment [9], the system named is Pseudomonas aeruginosa PAO1. The experiment in a line: Activity of beta-lactamase AmpC in Pseudomonas aeruginosa PAO1 by spectrophotometry. Put shortly: (§2)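 Crude French press lysates tested spectrophotometrically with nitrocefin; activity in nmol nitrocefin·min−1·mg protein−1. Induced activity obtained by adding 50 μg/ml cefoxitin to MHB culture 3 h before end of incubation; uninduced without. Triplicate measurements per strain; run-to-run variation under 15%.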

Experiment [10] has as its system Pseudomonas aeruginosa. Kind of experiment: Activity of beta-lactamase AmpC in Pseudomonas aeruginosa 3308 by spectrophotometry. Put shortly:
as §2

The subject of experiment [11] is Pseudomonas aeruginosa. Kind of experiment: Activity of beta-lactamase AmpC in Pseudomonas aeruginosa EryR by spectrophotometry. Put shortly:
as §2

For experiment [12], the system named is Pseudomonas aeruginosa. The experiment in a line: Activity of beta-lactamase AmpC in Pseudomonas aeruginosa 1956 by spectrophotometry. The gist of the method:
as §2

Experiment [13] concerns Pseudomonas aeruginosa. The experiment in a line: Activity of beta-lactamase AmpC in Pseudomonas aeruginosa 2439 by spectrophotometry. Put shortly:
as §2

The test system of experiment [14] is Pseudomonas aeruginosa. The experiment in a line: Activity of beta-lactamase AmpC in Pseudomonas aeruginosa 2126 by spectrophotometry. The gist of the method:
as §2

In experiment [15] the test system is Pseudomonas aeruginosa. Kind of experiment: Antibacterial activity against Pseudomonas aeruginosa 1956 harboring pNF225 carrying nfxB by twofold serial dilution method. Format: functional. The gist of the method:
(§3)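 nfxB plasmid pNF225 was electroporated into the strains and kept by adding 150 μg/ml ticarcillin to growth media. MIC by twofold serial dilution in cation-adjusted Mueller-Hinton agar, about 10^4 CFU per spot by Steers inoculator, at 37°C. Plates were read visually at 18 and 24 h. Values are modal MICs of three independent determinations.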

For experiment [16], the system named is Pseudomonas aeruginosa. Kind of experiment: Antibacterial activity against Pseudomonas aeruginosa EryR harboring pNF225 carrying nfxB by twofold serial dilution method. The experiment is classed as functional. The gist of the method:
as §3

Experiment [17] has as its system Pseudomonas aeruginosa. The experiment in a line: Antibacterial activity against Pseudomonas aeruginosa 2126 harboring pNF225 carrying nfxB by twofold serial dilution method. Format: functional. Put shortly:
as §3

The test system of experiment [18] is Pseudomonas aeruginosa. The experiment in a line: Antibacterial activity against Pseudomonas aeruginosa FK06 harboring pNF225 carrying nfxB by twofold serial dilution method. Format: functional. The gist of the method:
as §3

Experiment [19] relates to Pseudomonas aeruginosa. Kind of experiment: Antibacterial activity against Pseudomonas aeruginosa 2439 harboring pNF225 carrying nfxB by twofold serial dilution method. Format: functional. Put shortly: as §3
The subject of experiment [20] is Pseudomonas aeruginosa. The experiment in a line: Antibacterial activity against Pseudomonas aeruginosa 3308 harboring pNF225 carrying nfxB by twofold serial dilution method. The experiment is classed as functional. The gist of the method: as §3

≈ marks a conversion by molar mass, not a printed value.

In the case of `CO/N=C(\C(=O)N[C@@H]1C(=O)N2C(C(=O)[O-])=C(C[N+]3(C)CCCC3)CS[C@H]12)c1csc(N)n1`, the MIC against Pseudomonas aeruginosa [1] amounted to 2 µg/mL (≈ 4.16 µM); in the experiment on Pseudomonas aeruginosa [2] it was 8 µg/mL (≈ 16.6 µM); with Pseudomonas aeruginosa [3] it was 8 µg/mL (≈ 16.6 µM); in the experiment on Pseudomonas aeruginosa [4] it was 2 µg/mL (≈ 4.16 µM); with Pseudomonas aeruginosa [5], 2 µg/mL (≈ 4.16 µM); against Pseudomonas aeruginosa [6], 8 µg/mL (≈ 16.6 µM). Moreover, the MIC stood at 8 µg/mL (≈ 16.6 µM) against Pseudomonas aeruginosa [7] and 4 µg/mL (≈ 8.32 µM) in the experiment with Pseudomonas aeruginosa [8].
Regarding `O=C(Cc1cccs1)N[C@@H]1C(=O)N2C(C(=O)O)=C(/C=C/c3ccc([N+](=O)[O-])cc3[N+](=O)[O-])CS[C@H]12`, the Activity was determined as 1820 nmol/min/mg in [9]; 2670 nmol/min/mg in the experiment on Pseudomonas aeruginosa [10]; 3110 nmol/min/mg in the experiment on Pseudomonas aeruginosa [11]; 4550 nmol/min/mg in the experiment on Pseudomonas aeruginosa [12]; 2680 nmol/min/mg with Pseudomonas aeruginosa [13]; 5140 nmol/min/mg with Pseudomonas aeruginosa [14].
Turning to `NCC[C@H](O)C(=O)N[C@@H]1C[C@H](N)[C@@H](O[C@H]2O[C@H](CN)[C@@H](O)[C@H](O)[C@H]2O)[C@H](O)[C@H]1O[C@H]1O[C@H](CO)[C@@H](O)[C@H](N)[C@H]1O` [AMIKACIN], the MIC with Pseudomonas aeruginosa [15] was 2 µg/mL (≈ 3.42 µM); against Pseudomonas aeruginosa [1] it was 1 µg/mL (≈ 1.71 µM); in the experiment on Pseudomonas aeruginosa [16], 8 µg/mL (≈ 13.7 µM); in the experiment with Pseudomonas aeruginosa [17], 2 µg/mL (≈ 3.42 µM); in the experiment on Pseudomonas aeruginosa [2], 1 µg/mL (≈ 1.71 µM); in the experiment with Pseudomonas aeruginosa [18], 1 µg/mL (≈ 1.71 µM). The MIC in the experiment with Pseudomonas aeruginosa [3] was determined as 2 µg/mL (≈ 3.42 µM); in the experiment on Pseudomonas aeruginosa [4] it was 4 µg/mL (≈ 6.83 µM); in the experiment with Pseudomonas aeruginosa [5] it was 1 µg/mL (≈ 1.71 µM); in the experiment on Pseudomonas aeruginosa [6] it was 1 µg/mL (≈ 1.71 µM); with Pseudomonas aeruginosa [19], 2 µg/mL (≈ 3.42 µM); in the experiment on Pseudomonas aeruginosa [20] it was 1 µg/mL (≈ 1.71 µM). The MIC was 1 µg/mL (≈ 1.71 µM) in the experiment on Pseudomonas aeruginosa [7] and 0.5 µg/mL (≈ 0.854 µM) with Pseudomonas aeruginosa [8].
Consider `C[C@H]1[C@H](NC(=O)/C(=N\OC(C)(C)C(=O)O)c2csc(N)n2)C(=O)N1S(=O)(=O)O` [AZTREONAM], for which the MIC with Pseudomonas aeruginosa [1] is 1 µg/mL (≈ 2.3 µM); against Pseudomonas aeruginosa [2], 1 µg/mL (≈ 2.3 µM); with Pseudomonas aeruginosa [18] it was 4 µg/mL (≈ 9.19 µM); in the experiment with Pseudomonas aeruginosa [3], 1 µg/mL (≈ 2.3 µM); against Pseudomonas aeruginosa [5], 4 µg/mL (≈ 9.19 µM); with Pseudomonas aeruginosa [6], 1 µg/mL (≈ 2.3 µM). For the same compound, the MIC was 4 µg/mL (≈ 9.19 µM) in the experiment with Pseudomonas aeruginosa [20], 1 µg/mL (≈ 2.3 µM) in the experiment on Pseudomonas aeruginosa [7] and 1 µg/mL (≈ 2.3 µM) with Pseudomonas aeruginosa [8].
For the compound `O=C(N[C@H](CO)[C@H](O)c1ccc([N+](=O)[O-])cc1)C(Cl)Cl` [CHLORAMPHENICOL], the MIC was 64 µg/mL (≈ 198 µM) against Pseudomonas aeruginosa [15]; 128 µg/mL (≈ 396 µM) in the experiment with Pseudomonas aeruginosa [1]; 32 µg/mL (≈ 99 µM) against Pseudomonas aeruginosa [16]; 32 µg/mL (≈ 99 µM) against Pseudomonas aeruginosa [17]; 128 µg/mL (≈ 396 µM) with Pseudomonas aeruginosa [2]; 64 µg/mL (≈ 198 µM) in the experiment on Pseudomonas aeruginosa [18]. For the same compound, the MIC is 128 µg/mL (≈ 396 µM) against Pseudomonas aeruginosa [3]; 64 µg/mL (≈ 198 µM) in the experiment with Pseudomonas aeruginosa [4]; 64 µg/mL (≈ 198 µM) in the experiment with Pseudomonas aeruginosa [5]; 128 µg/mL (≈ 396 µM) against Pseudomonas aeruginosa [6]; 64 µg/mL (≈ 198 µM) with Pseudomonas aeruginosa [19]; 64 µg/mL (≈ 198 µM) against Pseudomonas aeruginosa [20]. Further, the MIC against Pseudomonas aeruginosa [7] and against Pseudomonas aeruginosa [8] was 128 µg/mL (≈ 396 µM) in each case.
`O=C(O)c1cn(C2CC2)c2cc(N3CCNCC3)c(F)cc2c1=O` [CIPROFLOXACIN]: the MIC with Pseudomonas aeruginosa [1] turned out to be 1 µg/mL (≈ 3.02 µM); against Pseudomonas aeruginosa [5], 0.12 µg/mL (≈ 0.362 µM); in the experiment with Pseudomonas aeruginosa [20], 0.12 µg/mL (≈ 0.362 µM).
Take `C[C@@H](O)[C@H]1C(=O)N2C(C(=O)O)=C(SCCNC=N)C[C@H]12` [IMIPENEM ANHYDROUS]: the MIC turned out to be 4 µg/mL (≈ 13.4 µM) against Pseudomonas aeruginosa [15]; 2 µg/mL (≈ 6.68 µM) in the experiment with Pseudomonas aeruginosa [1]; 2 µg/mL (≈ 6.68 µM) against Pseudomonas aeruginosa [16]; 1 µg/mL (≈ 3.34 µM) in the experiment with Pseudomonas aeruginosa [17]; 0.5 µg/mL (≈ 1.67 µM) against Pseudomonas aeruginosa [2]; 2 µg/mL (≈ 6.68 µM) in the experiment with Pseudomonas aeruginosa [18]. Moreover, the MIC came to 0.5 µg/mL (≈ 1.67 µM) against Pseudomonas aeruginosa [3]; 2 µg/mL (≈ 6.68 µM) in the experiment with Pseudomonas aeruginosa [4]; 2 µg/mL (≈ 6.68 µM) in the experiment with Pseudomonas aeruginosa [5]; 0.5 µg/mL (≈ 1.67 µM) in the experiment with Pseudomonas aeruginosa [6]; 2 µg/mL (≈ 6.68 µM) in the experiment on Pseudomonas aeruginosa [19]; 2 µg/mL (≈ 6.68 µM) with Pseudomonas aeruginosa [20]. Also, the figures for the MIC in the experiment with Pseudomonas aeruginosa [7] and in the experiment on Pseudomonas aeruginosa [8] were 0.5 µg/mL (≈ 1.67 µM) and 0.12 µg/mL (≈ 0.401 µM), respectively.
Consider `CC1(C)S[C@@H]2[C@H](NC(=O)[C@H](C(=O)O)c3ccsc3)C(=O)N2[C@H]1C(=O)O` [TICARCILLIN], for which the MIC in the experiment on Pseudomonas aeruginosa [1] stood at 8 µg/mL (≈ 20.8 µM); with Pseudomonas aeruginosa [2], 4 µg/mL (≈ 10.4 µM); against Pseudomonas aeruginosa [3] it was 2 µg/mL (≈ 5.2 µM); against Pseudomonas aeruginosa [4], 16 µg/mL (≈ 41.6 µM); in the experiment on Pseudomonas aeruginosa [5] it was 16 µg/mL (≈ 41.6 µM); with Pseudomonas aeruginosa [6], 4 µg/mL (≈ 10.4 µM). Besides, the figures for the MIC against Pseudomonas aeruginosa [7] and with Pseudomonas aeruginosa [8] were 4 µg/mL (≈ 10.4 µM) and 2 µg/mL (≈ 5.2 µM), respectively.
For `NC[C@H]1O[C@H](O[C@H]2[C@H](O)[C@@H](O[C@H]3O[C@H](CO)[C@@H](O)[C@H](N)[C@H]3O)[C@H](N)C[C@@H]2N)[C@H](N)C[C@@H]1O` [TOBRAMYCIN], the MIC is 0.5 µg/mL (≈ 1.07 µM) in the experiment on Pseudomonas aeruginosa [15]; 0.25 µg/mL (≈ 0.535 µM) in the experiment on Pseudomonas aeruginosa [1]; 1 µg/mL (≈ 2.14 µM) against Pseudomonas aeruginosa [16]; 0.5 µg/mL (≈ 1.07 µM) in the experiment on Pseudomonas aeruginosa [17]; 0.25 µg/mL (≈ 0.535 µM) against Pseudomonas aeruginosa [2]; 0.25 µg/mL (≈ 0.535 µM) against Pseudomonas aeruginosa [18]. Further, the MIC worked out at 0.25 µg/mL (≈ 0.535 µM) in the experiment on Pseudomonas aeruginosa [3]; 0.5 µg/mL (≈ 1.07 µM) against Pseudomonas aeruginosa [4]; 0.25 µg/mL (≈ 0.535 µM) against Pseudomonas aeruginosa [5]; 0.25 µg/mL (≈ 0.535 µM) against Pseudomonas aeruginosa [6]; 0.5 µg/mL (≈ 1.07 µM) with Pseudomonas aeruginosa [19]; 0.25 µg/mL (≈ 0.535 µM) in the experiment with Pseudomonas aeruginosa [20]. Moreover, the MIC against Pseudomonas aeruginosa [7] was found to be 0.25 µg/mL (≈ 0.535 µM); in the experiment with Pseudomonas aeruginosa [8], 0.12 µg/mL (≈ 0.257 µM).
In the case of GENTAMICIN, the MIC in the experiment with Pseudomonas aeruginosa [15] turned out to be 2 µg/mL; in the experiment with Pseudomonas aeruginosa [1], 1 µg/mL; against Pseudomonas aeruginosa [16], 2 µg/mL; against Pseudomonas aeruginosa [17], 2 µg/mL; against Pseudomonas aeruginosa [3], 1 µg/mL; in the experiment with Pseudomonas aeruginosa [4] it was 2 µg/mL. For the same compound, the MIC against Pseudomonas aeruginosa [5] was found to be 0.25 µg/mL; in the experiment on Pseudomonas aeruginosa [19], 2 µg/mL; against Pseudomonas aeruginosa [20], 1 µg/mL; against Pseudomonas aeruginosa [8], 0.25 µg/mL.

The values above are taken from ChEMBL document CHEMBL1275455, “Resistance and virulence of Pseudomonas aeruginosa clinical strains overproducing the MexCD-OprJ efflux pump” (2008).
